This note sets out measurements from ChEMBL document CHEMBL1122504, “Heterocyclic Quinones. 4. A new highly cytotoxic drug: 6,7-bis(1-aziridinyl)-5,8-quinazolinedione” (1983).

The test system of one assay is L1210. In words: Number of survivors of L1210 cell line on day 5/ number of treated mice at a dose of 9ip injection of 2.5 mg/kg on Q01Dx09 treatment schedule; 10/10. Type of assay: functional, Mus musculus.
A further assay has as its system P388. In words: MST of treated animal over control when administered at a dose of 10 mg/kg intraperitoneally on Q04Dx03 treatment schedule. Type of assay: functional, Mus musculus. The conditions noted are these: route intraperitoneal. The gist of the method:
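P388 leukaemia: DBA/2 mice inoculated with 10^6 cells on day 0; treatment began day 1 at the stated route and schedule. Drug was dissolved in 0.15 M NaCl saline. The read-out was median survival time (MST, days), with toxicity taken as survivors on day 5. T/C% = treated MST/control MST × 100; ≥125% is considered significant.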

The subject of the next assay is Salmonella typhimurium. As to the kind of experiment: Mutagenesis test was performed at 60 uM concentration in Salmonella Typhimurium TA 98. Type of assay: functional, Salmonella enterica subsp. enterica serovar Typhimurium. Summed up: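 Salmonella typhimurium his auxotrophs TA98 and TA100 were tested by liquid suspension without metabolic activation. Overnight Oxoid nutrient broth cultures were subcultured, grown 2 h, then exposed to drug for 5 h. Cells were washed, resuspended to A650 2.50, and plated in top agar (0.6% agar, 0.6% NaCl). His+ revertants per plate were counted after 48 h at 37 °C; values are means of three assays.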

The structures appear in SMILES notation.

As a reminder, the T/C is the ratio of treated to control. On to `O=C1C(N2CC2)=C(N2CC2)C(=O)c2ncncc21`, for which the “Toxicity Survivors” value in the assay on L1210 was found to be 10. This compound also yielded a T/C with P388 of 132%. This compound also had a Revertants/plate in the assay with Salmonella typhimurium of 1080.
